Results: paper PMC6766976 (Journal of Clinical Pharmacology, 2019)
Like-named read-outs stand apart in the source and are kept apart here.

Legend:
[1] = format: in vivo, human
[2] = Safety and tolerability assessments in the hepatic impairment study; format: in vivo, human; conditions: Single 15-mg dose
Procedure, shortened: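 Open-label, single-dose study in subjects with mild or moderate hepatic impairment (Child-Pugh) and normal-function controls. Subjects were confined from the day before dosing and given the oral extended-release test compound after a 10-hour fast, then fasted 4 h post-dose. Adverse events, hematology, blood chemistry, vital signs, ECGs and physical exams were monitored. Treatment-emergent events were tabulated per hepatic group by MedDRA class and term.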

[3] = Over the range of IR and ER doses evaluated in clinical studies; cited from earlier work
[4] = cited from earlier work
cytochrome P450 (CYP) 3A = conditions: cited from earlier work
[5] = cited from earlier work; remark: listed apart in the source
[6] = cited from earlier work; remark: listed apart in the source
plasma proteins = conditions: ref data on file at AbbVie; cited from earlier work
[7] = cited from earlier work; remark: listed apart in the source
JAK 1 = conditions: cited from earlier work
JAK 2 = conditions: cited from earlier work
JAK 3 = conditions: cited from earlier work
Tyk2 = conditions: cited from earlier work
[8] = Moderate hepatic impairment (outlier excluded)
[9] = Subjects with mild and moderate hepatic impairment
[10] = IR formulation, relative to upadacitinib alone

Question: For `CC[C@@H]1CN(C(=O)NCC(F)(F)F)C[C@@H]1c1cnc2cnc3[nH]ccc3n12` [upadacitinib], which “AUC lower compared with mean AUC in subjects with normal hepatic function” value ([1]; 1 subject in the moderate hepatic impairment group (excluded from analyses)) is on record?
Answer: approximately 70%

Question: And the “Plasma concentration at 120 hours” value ([1]; All subjects and all groups, lower limit of quantitation 0.05 ng/mL)?
Answer: below the assay limit of quantification

Question: What about the “AUC central value higher compared with normal hepatic function” value ([1]; Mild hepatic impairment) of the same compound?
Answer: 28%

Question: And the “Cmax central value compared with normal hepatic function” value ([1]; Mild hepatic impairment)?
Answer: similar

Question: What about the “β (terminal-phase elimination rate constant) versus normal hepatic function” value ([1]; Mild hepatic impairment, ANCOVA) of the same compound?
Answer: no statistically significant difference

Question: And the “AUC central value higher compared with normal hepatic function” value [1, 8]?
Answer: 24%

Question: And the “Cmax central value higher compared with normal hepatic function” value [1, 8]?
Answer: 43%

Question: And the “Increase in upadacitinib exposure, AUC” value [1, 9]?
Answer: < 30%

Question: And the “Increase in upadacitinib exposure, Cmax” value [1, 9]?
Answer: < 45%

Question: And the “Changes in vital signs or hematology measurements” value [2]?
Answer: No clinically significant changes

Question: What about the Tolerability ([2]; all subjects) of the same compound?
Answer: well tolerated

Question: And the “Plasma exposure dose and time dependence” value [3]?
Answer: approximately dose proportional and time independent

Question: And the “Dose eliminated unchanged in urine” value ([4]; IR dose)?
Answer: Approximately 20%

Question: What about the “Dose eliminated in urine and feces as metabolites” value ([4]; ref data on file at AbbVie) of the same compound?
Answer: approximately 30%

Question: And the “Substrate status for cytochrome P450 (CYP) 3A” value (cytochrome P450 (CYP) 3A; Evaluated in phase 1 drug-interaction study with ketoconazole)?
Answer: nonsensitive substrate

Question: And the “Increase in plasma AUC with coadministration of ketoconazole” value (cytochrome P450 (CYP) 3A; [10])?
Answer: 75%

Question: And the “Increase in plasma Cmax with coadministration of ketoconazole” value (cytochrome P450 (CYP) 3A; [10])?
Answer: 70%

Question: What about the “Increase in upadacitinib exposure with a high-fat meal” value [5] of the same compound?
Answer: Approximately 20%

Question: And the “AUC higher compared with normal renal function” value ([6]; Mild renal impairment)?
Answer: 18%

Question: What about the “Cmax compared with normal renal function” value ([6]; Mild, moderate and severe renal impairment) of the same compound?
Answer: similar

Question: And the “AUC higher compared with normal renal function” value ([6]; Moderate renal impairment)?
Answer: 33%

Question: What about the “AUC higher compared with normal renal function” value ([6]; Severe renal impairment) of the same compound?
Answer: 44%

Question: What about the Plasma protein binding (plasma proteins) of the same compound?
Answer: not extensively bound to plasma proteins

Question: And the “Impact of baseline AST, ALT and bilirubin on upadacitinib exposure” value ([7]; Phase 1 to 3 studies, healthy subjects and subjects with RA)?
Answer: no impact

Question: And the “Correlation of CYP2D6 metabolic phenotype with upadacitinib clearance” value [7]?
Answer: not correlated

Question: What about the “Effect of age, weight, sex, race and ethnicity on upadacitinib exposure” value [7] of the same compound?
Answer: no clinically relevant effect

Question: What about the “Inhibition of JAK 1” value (JAK 1) of the same compound?
Answer: potently inhibits

Question: And the “Potency against JAK 2 compared with JAK 1” value (JAK 2)?
Answer: less potent

Question: What about the “Potency against JAK 3 compared with JAK 1” value (JAK 3) of the same compound?
Answer: less potent

Question: And the “Potency against Tyk2 compared with JAK 1” value (Tyk2)?
Answer: less potent
